pKi: −log10 of the molar value.
Legend:
Assay type in all cases: cell-based
[1] = target: T1, GABA-A receptor; alpha-5/beta-3/gamma-2 (Homo sapiens, UniProt P18507+P28472+P31644); assay: Inhibition of [3H]Ro-151788 binding to recombinant human gamma-aminobutyric-acid A receptor alpha-5-beta-3-gamma-2 subtype expressed in L (tk-) cells
T1 sequence (P18507 whole entry): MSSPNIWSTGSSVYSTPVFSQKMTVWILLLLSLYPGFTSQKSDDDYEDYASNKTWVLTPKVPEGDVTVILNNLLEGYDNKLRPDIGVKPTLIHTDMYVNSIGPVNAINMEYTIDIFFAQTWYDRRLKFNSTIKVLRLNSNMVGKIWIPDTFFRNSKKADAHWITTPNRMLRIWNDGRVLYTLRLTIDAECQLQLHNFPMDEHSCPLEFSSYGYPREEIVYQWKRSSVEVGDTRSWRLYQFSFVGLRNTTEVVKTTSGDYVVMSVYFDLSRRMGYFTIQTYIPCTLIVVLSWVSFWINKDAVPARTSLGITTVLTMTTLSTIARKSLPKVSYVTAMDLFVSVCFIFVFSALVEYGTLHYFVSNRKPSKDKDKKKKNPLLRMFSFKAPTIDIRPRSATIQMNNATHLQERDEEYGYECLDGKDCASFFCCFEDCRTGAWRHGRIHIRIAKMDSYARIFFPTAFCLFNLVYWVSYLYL
T1 sequence (P28472 whole entry): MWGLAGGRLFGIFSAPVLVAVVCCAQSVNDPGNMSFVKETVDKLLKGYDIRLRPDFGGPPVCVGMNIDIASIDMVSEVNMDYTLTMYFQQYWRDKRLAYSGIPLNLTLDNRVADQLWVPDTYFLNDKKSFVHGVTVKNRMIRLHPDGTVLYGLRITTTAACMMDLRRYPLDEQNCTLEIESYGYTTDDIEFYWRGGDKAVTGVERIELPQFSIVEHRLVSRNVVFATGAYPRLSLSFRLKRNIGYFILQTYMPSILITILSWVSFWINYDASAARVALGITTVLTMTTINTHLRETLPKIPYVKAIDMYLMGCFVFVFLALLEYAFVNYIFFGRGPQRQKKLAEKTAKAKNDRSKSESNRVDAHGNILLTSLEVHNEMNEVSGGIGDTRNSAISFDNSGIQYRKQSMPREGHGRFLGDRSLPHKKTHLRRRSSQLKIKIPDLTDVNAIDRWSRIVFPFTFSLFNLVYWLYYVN
T1 sequence (P31644 whole entry): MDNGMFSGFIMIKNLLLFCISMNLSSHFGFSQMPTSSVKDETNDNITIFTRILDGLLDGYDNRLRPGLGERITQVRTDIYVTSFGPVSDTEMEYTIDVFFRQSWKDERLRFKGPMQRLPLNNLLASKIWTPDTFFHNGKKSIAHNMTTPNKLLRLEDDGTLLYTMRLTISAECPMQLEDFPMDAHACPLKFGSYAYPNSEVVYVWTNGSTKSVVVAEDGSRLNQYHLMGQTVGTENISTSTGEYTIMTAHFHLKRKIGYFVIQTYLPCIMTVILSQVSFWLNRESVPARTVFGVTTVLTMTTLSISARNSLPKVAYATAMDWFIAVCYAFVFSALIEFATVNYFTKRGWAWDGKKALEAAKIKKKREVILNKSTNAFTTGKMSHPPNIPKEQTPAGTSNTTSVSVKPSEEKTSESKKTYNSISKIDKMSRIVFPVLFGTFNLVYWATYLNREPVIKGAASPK

[2] = target: T2, GABA-A receptor; alpha-2/beta-3/gamma-2 (Homo sapiens, UniProt P18507+P28472+P47869); assay: Inhibition of [3H]Ro-151788 binding to recombinant human gamma-aminobutyric acid A receptor alpha-2-beta-3-gamma-2 subtype expressed in L (tk-) cells
T2 sequence (P18507 whole entry): T1 sequence (P18507 whole entry)
T2 sequence (P28472 whole entry): T1 sequence (P28472 whole entry)
T2 sequence (P47869 whole entry): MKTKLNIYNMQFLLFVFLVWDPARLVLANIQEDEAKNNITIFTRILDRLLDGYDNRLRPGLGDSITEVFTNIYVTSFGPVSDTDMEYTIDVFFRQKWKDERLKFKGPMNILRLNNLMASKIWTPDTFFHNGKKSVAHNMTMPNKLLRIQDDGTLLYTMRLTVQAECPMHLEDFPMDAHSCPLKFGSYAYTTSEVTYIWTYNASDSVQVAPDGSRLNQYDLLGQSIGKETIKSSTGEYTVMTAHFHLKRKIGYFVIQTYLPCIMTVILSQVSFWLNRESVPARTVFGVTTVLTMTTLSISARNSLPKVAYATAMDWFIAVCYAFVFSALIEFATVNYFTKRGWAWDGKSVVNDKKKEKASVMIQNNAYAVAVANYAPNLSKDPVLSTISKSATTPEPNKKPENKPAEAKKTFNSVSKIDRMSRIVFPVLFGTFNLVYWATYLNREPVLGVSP

[3] = target: T3, GABA-A receptor; alpha-3/beta-3/gamma-2 (Homo sapiens, UniProt P18507+P28472+P34903); assay: Inhibition of [3H]Ro-151788 binding to recombinant human gamma-aminobutyric-acid A receptor alpha-3-beta-3-gamma-2 subtype expressed in L (tk-) cells
T3 sequence (P18507 whole entry): T1 sequence (P18507 whole entry)
T3 sequence (P28472 whole entry): T1 sequence (P28472 whole entry)
T3 sequence (P34903 whole entry): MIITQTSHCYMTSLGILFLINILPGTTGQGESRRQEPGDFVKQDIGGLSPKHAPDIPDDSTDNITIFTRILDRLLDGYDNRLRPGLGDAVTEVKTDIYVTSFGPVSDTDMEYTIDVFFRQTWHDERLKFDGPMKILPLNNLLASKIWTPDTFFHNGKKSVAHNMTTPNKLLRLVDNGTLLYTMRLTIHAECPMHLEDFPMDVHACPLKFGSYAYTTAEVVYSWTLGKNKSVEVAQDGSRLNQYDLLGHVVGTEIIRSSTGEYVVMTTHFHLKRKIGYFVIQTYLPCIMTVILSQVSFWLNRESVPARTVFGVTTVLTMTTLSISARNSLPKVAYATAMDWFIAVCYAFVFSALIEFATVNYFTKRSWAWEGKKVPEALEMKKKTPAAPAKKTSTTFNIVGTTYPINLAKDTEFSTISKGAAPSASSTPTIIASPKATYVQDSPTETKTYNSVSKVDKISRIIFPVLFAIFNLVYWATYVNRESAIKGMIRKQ

[4] = target: GABA-A receptor; alpha-3/beta-3/gamma-2 (Homo sapiens) (UniProt P18507+P28472+P34903); assay: Efficacy was measured as modulation of the current in response to GABA at hGABA alpha-3-beta-3-gamma-2 receptor expressed in Xenopus oocytes; details: Oocyte
Outline: (§1)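 Two-electrode voltage clamp on Xenopus oocytes expressing each receptor combination. […] Value is percent increase or decrease of the EC20 GABA current.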

[5] = target: T4, GABA-A receptor; alpha-1/beta-3/gamma-2 (Homo sapiens, UniProt P14867+P18507+P28472); assay: Inhibition of [3H]Ro-151788 binding to recombinant human gamma-aminobutyric-acid A receptor alpha-1-beta-3-gamma-2 subtype expressed in L (tk-) cells
T4 sequence (P14867 whole entry): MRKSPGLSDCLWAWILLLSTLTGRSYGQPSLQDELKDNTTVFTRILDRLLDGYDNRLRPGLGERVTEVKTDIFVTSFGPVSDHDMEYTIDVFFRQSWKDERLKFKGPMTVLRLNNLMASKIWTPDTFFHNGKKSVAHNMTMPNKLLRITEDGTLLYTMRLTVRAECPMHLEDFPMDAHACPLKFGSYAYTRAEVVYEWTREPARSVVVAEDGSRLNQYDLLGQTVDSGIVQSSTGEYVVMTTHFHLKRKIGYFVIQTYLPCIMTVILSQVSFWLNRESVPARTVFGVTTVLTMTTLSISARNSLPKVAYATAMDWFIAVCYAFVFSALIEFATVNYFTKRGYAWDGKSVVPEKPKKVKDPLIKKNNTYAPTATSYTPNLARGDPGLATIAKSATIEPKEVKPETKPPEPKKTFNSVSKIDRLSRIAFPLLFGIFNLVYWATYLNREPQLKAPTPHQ
T4 sequence (P18507 whole entry): T1 sequence (P18507 whole entry)
T4 sequence (P28472 whole entry): T1 sequence (P28472 whole entry)

[6] = target: GABA-A receptor; alpha-1/beta-3/gamma-2 (Homo sapiens) (UniProt P14867+P18507+P28472); assay: Efficacy was measured as modulation of the current in response to GABA at hGABA alpha-1-beta-3-gamma-2 receptor expressed in Xenopus oocytes; details: Oocyte; outline: as §1

pKi [1]	pKi [2]	pKi [3]	Efficacy [4] [%]	pKi [5]	Efficacy [6] [%]	SMILES
8.22	7.10	7.54	43	6.85	51	COc1cccc(-c2nnc3c4c(c(OCc5ccccn5)nn23)C2CCC4CC2)c1
8.57	7.46	7.74	27	7.00	84	c1ccc(-c2nnc3c4c(c(OCc5nccs5)nn23)C2CCC4CC2)cc1
9.72	8.60	8.85	78	9.05	41	CCCn1ncnc1COc1nn2c(-c3ccccc3)nnc2c2c1C1CCC2CC1
9.54	8.64	9.00	23	8.48	26	CCn1ccnc1COc1nn2c(-c3ccccc3)nnc2c2c1C1CCC2CC1
9.35	8.15	8.37	24	7.72	24	Cn1ccnc1COc1nn2c(-c3ccccc3)nnc2c2c1C1CCC2CC1
9.06	7.74	8.17	29	7.28	35	c1ccc(-c2nnc3c4c(c(OCc5ncc[nH]5)nn23)C2CCC4CC2)cc1
9.68	8.77	8.70	100	9.09	73	c1ccc(Cn2ccnc2COc2nn3c(-c4ccccc4)nnc3c3c2C2CCC3CC2)cc1
9.41	8.28	8.55	22	7.96	–	Cn1ncnc1COc1nn2c(-c3ccccc3)nnc2c2c1C1CCC2CC1
9.26	8.09	8.51	14	7.66	–	c1ccc(-c2nnc3c4c(c(OCc5ccncn5)nn23)C2CCC4CC2)cc1
8.33	7.09	7.89	17	6.85	38	c1ccc(-c2nnc3c4c(c(OCc5ccncc5)nn23)C2CCC4CC2)cc1
9.30	8.01	8.41	97	7.89	77	COCCOc1cccnc1COc1nn2c(-c3ccccc3)nnc2c2c1C1CCC2CC1
9.08	8.06	8.44	12	7.57	–	Cc1ccc(C)c(COc2nn3c(-c4ccccc4)nnc3c3c2C2CCC3CC2)n1
8.51	8.00	8.62	52	8.46	62	CCCc1cccnc1COc1nn2c(-c3ccccc3)nnc2c2c1C1CCC2CC1
9.44	8.55	8.96	46	8.41	66	CCOc1cccnc1COc1nn2c(-c3ccccc3)nnc2c2c1C1CCC2CC1
8.68	7.66	8.00	31	7.30	–	Cc1ccc(COc2nn3c(-c4ccccc4)nnc3c3c2C2CCC3CC2)nn1
9.00	8.40	8.77	17	7.96	–	Cc1ccnc(COc2nn3c(-c4ccccc4)nnc3c3c2C2CCC3CC2)c1C
9.16	8.12	8.35	14	7.54	45	c1ccc(-c2nnc3c4c(c(OCc5nccc6ccccc56)nn23)C2CCC4CC2)cc1
8.57	7.37	7.72	0	6.89	76	c1ccc(-c2nnc3c4c(c(OCn5cccn5)nn23)C2CCC4CC2)cc1
8.38	7.13	7.28	33	6.64	14	COc1ccc(-c2nnc3c4c(c(OCc5ccccn5)nn23)C2CCC4CC2)cc1
8.07	7.47	7.72	20	7.15	–	OCCCCOc1nn2c(-c3ccccc3)nnc2c2c1C1CCC2CC1
9.27	8.23	8.77	17	7.89	–	N#Cc1cccnc1COc1nn2c(-c3ccccc3)nnc2c2c1C1CCC2CC1
8.05	7.30	7.40	83	7.11	–	CCCn1cnc(COc2nn3c(-c4ccccc4)nnc3c3c2C2CCC3CC2)n1
9.19	8.04	8.62	8	7.77	–	COc1cccnc1COc1nn2c(-c3ccccc3)nnc2c2c1C1CCC2CC1

Reference: ChEMBL document CHEMBL1142695, “Discovery of functionally selective 7,8,9,10-tetrahydro-7,10-ethano-1,2,4-triazolo[3,4-a]phthalazines as GABA A receptor agonists at the alpha3 subunit” (J Med Chem, 2005)
